One may read the IC50 as the midpoint of a concentration-inhibition curve. By EC50 is commonly meant the concentration at which the effect is half-maximal. As a reminder, the Ki is the equilibrium dissociation constant of an inhibitor or competing ligand from its target. A lower Ki goes with a stronger hold on the target. In general, T/C refers to the ratio of treated to control. What is called Tmax is the time from dosing to the highest level. A word on the AUC(0-t): it is the area under the concentration-time curve up to a stated or last time point. For orientation: Cmax means the highest concentration seen after dosing. Usually half-life stands for how long it takes for the measured level to halve. Read a low half-life as fast loss.

For data set [1], the target named is T1, Deoxyuridine 5'-triphosphate nucleotidohydrolase, mitochondrial (Homo sapiens, UniProt P33316).
T1 sequence (P33316 whole entry): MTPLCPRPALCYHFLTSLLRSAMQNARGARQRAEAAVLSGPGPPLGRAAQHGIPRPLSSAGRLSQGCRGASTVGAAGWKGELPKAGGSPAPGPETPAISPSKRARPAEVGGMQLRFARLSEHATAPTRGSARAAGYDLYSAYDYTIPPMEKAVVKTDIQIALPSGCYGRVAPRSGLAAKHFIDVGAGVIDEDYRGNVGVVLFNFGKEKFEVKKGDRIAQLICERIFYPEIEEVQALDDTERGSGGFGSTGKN
Put plainly: Inhibition of human dUTPase assessed as production of [5-3H]dUMP from [5-3H]dUTP after 15 mins measured by HPLC analysis.

A short description of data set [2]: Potentiation of antiproliferative activity of FdUrd against human HeLaS3 cells assessed as compound concentration causing 50% reduction in 1 uM FdUrd T/C value after 24 hrs by crystal violet assay. Format: functional, cell-based, HeLa S3. The procedure, abridged: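 HeLa S3 cells seeded at 1500 cells/well and pre-incubated 24 h. Compound (1–100 μM) or DMSO added together with FdUrd (1 μM) for 24 h. Thymidine (30 μM) then added for a further 48 h. Crystal violet read-out at OD540. EC50 is the concentration that halves the FdUrd T/C (%), taken from the curve. Mean of three independent assays ± SD.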

Data set [3] in a line: Inhibition of Escherichia coli dUTPase.
Data set [4] can be described thus: Antiproliferative activity against human HeLaS3 cells at 30 uM after 72 hrs by crystal violet assay. Type of data set: functional, HeLa S3. In outline:
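HeLa S3 cells grown in RPMI1640 with 10% FBS, seeded at 1500 cells/well and left 24 h at 37 °C, 5% CO2. Compound (1–100 μM) or DMSO vehicle added, then 72 h incubation. Growth read by crystal violet staining, OD540. […] Average of three independent assays.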

Data set [5] concerns MX1. The experiment in a line: Antitumor activity against human MX1 cells xenografted in Balb/c-A JcL-nu mouse assessed as tumor volume at 15 mg/kg/day by continuous infusion for 14 days measured on day 15 (reference value: 2048 +/- 693.7 mm3). Type of data set: functional. The procedure, abridged:
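Five-week-old Balb/cA JcL-nu mice with MX-1 human breast carcinoma fragments (~2 mm) implanted sc by trocar, tumour maintained by sc serial transplantation. 5-FU given by continuous infusion via osmotic pump for 14 days; vehicle 2.5% DMA, 2.5% Tween 80, 10% Cremophor, 0.5% HPMC. Tumour size measured twice weekly; TV = length × width² × 0.5, read on day 15.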
On the technique in general: In xenograft studies the graft and the host belong to different species.

Data set [6] has as its system MX1. Put plainly: Antitumor activity against human MX1 cells xenografted in Balb/c-A JcL-nu mouse assessed as tumor growth inhibition at 15 mg/kg/day by continuous infusion for 14 days measured on day 15 relative to control. Particulars: read-out: GI; call rule not given here. Format: functional.
For data set [7], the system named is MX1. The experiment in a line: Antitumor activity against human MX1 cells xenografted in Balb/c-A JcL-nu mouse assessed as tumor volume at 15 mg/kg/day by continuous infusion for 14 days measured on day 15 relative to control (reference value: 11.4 +/- 3.74). Type of data set: functional.
Data set [8] concerns MX1. Put plainly: Antitumor activity against human MX1 cells xenografted in Balb/c-A JcL-nu mouse assessed as tumor volume at 300 mg/kg/day, po for 14 days measured on day 15 (reference value: 2048 +/- 693.7 mm3). Type of data set: functional. In outline: (§1)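 Five-week-old Balb/cA JcL-nu mice given sc MX-1 tumor fragments (~2 mm) by trocar. Treatment for 14 days: 5-FU 15 mg/kg/day by osmotic-pump continuous infusion, and/or oral compound. Vehicle was 2.5% DMA, 2.5% Tween 80, 10% Cremophor, 0.5% HPMC. Tumor size and body weight measured twice weekly. TV = length × width² × 0.5. RTV = TV day 15/day 0. IR = (1 − treated/control mean RTV) × 100.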

Data set [9] concerns MX1. The experiment in a line: Antitumor activity against human MX1 cells xenografted in Balb/c-A JcL-nu mouse assessed as decrease in tumor volume at 300 mg/kg/day, po for 14 days measured on day 15 relative to control (reference value: 11.4 +/- 3.74). Type of data set: functional. The procedure, abridged:
as §1

Data set [10] is described as follows: Antiproliferative activity against human HeLaS3 cells after 72 hrs by crystal violet assay. Particulars: HeLa S3, 72 h.
Data set [11] in a line: Tmax in Balb/c-A mouse at 50 mg/kg, po in a solution containing 2.5% DMA, 2.5% Tween 80 and 10% cremophor EL. More on the design: dose 50 mg/kg, route oral. Type of data set: ADME, organism-based. Particulars: in vivo. The procedure, abridged: (§2)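 Male Balb/c-A mice aged 6–9 weeks (n = 2), single oral dose; plasma drug levels measured by UPLC.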
The subject of data set [12] is MX1. Put plainly: Potentiation of antitumor activity of 5-Fu against human MX1 cells xenografted in Balb/c-A JcL-nu mouse assessed as tumor volume at 300 mg/kg/day, po for 14 days measured on day 15 (reference value: 2048 +/- 693.7 mm3). Format: functional. In outline:
as §1

For data set [13], the system named is MX1. Put plainly: Potentiation of antitumor activity of 5-Fu against human MX1 cells xenografted in Balb/c-A JcL-nu mouse assessed as decrease in tumor volume at 300 mg/kg/day, po for 14 days measured on day 15 relative to control (reference value: 11.4 +/- 3.74). Type of data set: functional. The procedure, abridged: as §1
The subject of data set [14] is MX1. Put plainly: Antitumor activity against human MX1 cells xenografted in Balb/c-A JcL-nu mouse assessed as tumor growth inhibition at 300 mg/kg/day, po for 14 days measured on day 15 relative to control. Type of data set: functional. The settings on record: read-out: GI. In outline:
as §1

Data set [15] deals with MX1. Put plainly: Potentiation of antitumor activity of 5-Fu against human MX1 cells xenografted in Balb/c-A JcL-nu mouse assessed as tumor growth inhibition at 300 mg/kg/day, po for 14 days measured on day 15 relative to control. Type of data set: functional. The settings on record: read-out: GI. The procedure, abridged:
as §1

Data set [16] in a line: AUCt in Balb/c-A mouse at 50 mg/kg, po in a solution containing 2.5% DMA, 2.5% Tween 80 and 10% cremophor EL. Particulars: plasma. Type of data set: ADME, organism-based. More on the design: dose 50 mg/kg, route oral. In outline: as §2
The nature of data set [17]: Cmax in Balb/c-A mouse at 50 mg/kg, po in a solution containing 2.5% DMA, 2.5% Tween 80 and 10% cremophor EL. Format: ADME, organism-based. Set-up: dose 50 mg/kg, route oral. Particulars: in vivo. The procedure, abridged:
as §2

The subject of another data set is Mus musculus. Put plainly: Toxicity in Balb/c-A JcL-nu mouse bearing human MX1 cells assessed as decrease in body weight at 300 mg/kg/day, po administered for 15 days and co-treated with 5-Fu. Format: organism-based. Set-up: route oral. The settings on record: in vivo, 336 h, in the assay text read “for 14 days” for “for 15 days”. The procedure, abridged: as §1

Data set [18] is described as follows: Half life in Balb/c-A mouse at 50 mg/kg, po in a solution containing 2.5% DMA, 2.5% Tween 80 and 10% cremophor EL. Format: ADME, organism-based. Set-up: dose 50 mg/kg, route oral. The settings on record: in vivo. The procedure, abridged: as §2
The mark [19] stands for this setting: Homo sapiens, HeLa S3, 24 h, read-out: EC50.

On to `O=c1ccn(COCCOS(=O)(=O)NS(=O)(=O)c2ccccc2)c(=O)[nH]1`, for which the IC50 in data set [1] came to 3.1 µM. The EC50 result in [2] (hela s3) is listed as “Not Active”.

As to `C[C@@H](NS(=O)(=O)CCCOCn1ccc(=O)[nH]c1=O)c1cccc(OCC2CC2)c1`, the IC50 in [1] turned out to be 0.04 µM. Also, in data set [2] (setting [19]), the EC50 turned out to be 0.066 µM.

Turning to `COc1cccc(S(=O)(=O)NC(C)(C)CCCOCn2ccc(=O)[nH]c2=O)c1`, the concentration for half-maximal inhibition (IC50) in [1] came out at 1.2 µM. Besides, the concentration giving a half-maximal response (EC50) in data set [2] (setting [19]) is 1.1 µM.

Turning to `O=c1ccn([C@H]2C[C@H](O)[C@@H](COP(=O)(O)CP(=O)(O)OP(=O)(O)OCc3ccccc3)O2)c(=O)[nH]1`, the affinity in data set [3] corresponds to a Ki of 0.3 µM.

On to `COc1cc(C)ccc1S(=O)(=O)NC(C)(C)CCCOCn1ccc(=O)[nH]c1=O`, for which the 50% inhibitory concentration (IC50) in data set [1] was 19.5 µM. Further, in data set [2] (setting [19]), the 50% effective concentration (EC50) turned out to be 14.1 µM.

In the case of `C[C@H](NS(=O)(=O)CCCOCn1ccc(=O)[nH]c1=O)c1cccc(OCC2CC2)c1`, the IC50 in data set [1] amounted to 2.5 µM. Besides, the concentration giving a half-maximal response (EC50) in data set [2] (setting [19]) is 4.15 µM.

As to `O=c1ccn(COCCOC(c2ccccc2)(c2ccccc2)c2ccccc2)c(=O)[nH]1`, the IC50 in data set [1] is more than 100 µM.

Consider `CC(C)(CCCOCn1ccc(=O)[nH]c1=O)NS(=O)(=O)c1ccccc1Cl`, for which the IC50 in [1] was 9.4 µM. For the same compound, in data set [2] (setting [19]), the concentration giving a half-maximal response (EC50) amounted to 7.93 µM.

With `O=c1ccn([C@H]2C[C@H](O)[C@@H](COP(=O)(O)NP(=O)(O)OP(=O)(O)O)O2)c(=O)[nH]1`, in data set [3], the inhibition constant (Ki) came to 5 µM.

For `CC(C)(NS(=O)(=O)CCCOCn1ccc(=O)[nH]c1=O)c1cccc(OCC2CC2)c1`, in data set [1], the half-maximal inhibitory concentration (IC50) was found to be 0.34 µM. In addition, the EC50 in data set [2] (setting [19]) came to 0.45 µM.

Compound `CC(C)(CCCOCn1ccc(=O)[nH]c1=O)NS(=O)(=O)c1ccccc1` showed a T/C in data set [4] of 96%. The 50% effective concentration (EC50) in [2] (setting [19]) was 5.1 µM; in data set [2] (hela s3), “Dose-dependent effect”.

In the case of `CC(C)(CCCOCn1ccc(=O)[nH]c1=O)NS(=O)(=O)c1cccc(OCC2CC2)c1`, the IC50 in [1] was determined as 0.035 µM. Besides, the concentration for a half-maximal effect (EC50) in [2] (setting [19]) is 0.18 µM.

Take `O=c1[nH]cc(F)c(=O)[nH]1` [FLUOROURACIL]: the Activity with MX1 [5] stood at 1645 mm3. Besides, the inhibition in vivo at 15 mg/kg/day in the data set on MX1 [6] came to 20%. In addition, in the data set on MX1 [7], the Ratio stood at 9.13.

As to `CC(C)(CCCOCn1ccc(=O)[nH]c1=O)NS(=O)(=O)c1cccc(Cl)c1`, the 50% inhibitory concentration (IC50) in data set [1] came out at 4.5 µM. Moreover, the EC50 in [2] (setting [19]) amounted to 3.96 µM.

Turning to `COc1ccc(S(=O)(=O)NC(C)(C)CCCOCn2ccc(=O)[nH]c2=O)cc1`, the 50% inhibitory concentration (IC50) in data set [1] is 18.2 µM. The EC50 in data set [2] (setting [19]) came to 14.9 µM.

With `CC(C)(CCCOCn1ccc(=O)[nH]c1=O)NS(=O)(=O)c1ccc(Cl)cc1`, the IC50 in data set [1] amounted to 5.7 µM. In addition, in data set [2] (setting [19]), the EC50 stood at 4.97 µM.

As to `CC(NS(=O)(=O)CCCOCn1ccc(=O)[nH]c1=O)c1cccc(OCC2CC2)c1` (racemic), the IC50 in data set [1] turned out to be 0.062 µM. The 50% effective concentration (EC50) in data set [2] (setting [19]) came out at 0.14 µM.

As to `C[C@@H](NS(=O)(=O)CCCOCn1ccc(=O)[nH]c1=O)c1ccc(F)c(OCC2CC2)c1`, the Activity is on record as 2698 mm3 in the data set with MX1 [8], 299.7 mm3 in the data set on MX1 [12] and “Non-toxic” with Mus musculus. Also, the Ratio came to 14.9 with MX1 [9] and 1.94 with MX1 [13]. Moreover, the figures for the IC50 in data set [10] and in data set [1] were 28.3 µM and 0.021 µM, respectively. Also, the time of peak concentration (Tmax) in data set [11] was 30 min. Moreover, the inhibition in vivo at 300 mg/kg/day with MX1 [14] is -30.9%; with MX1 [15] it was 83%. In [16], this compound showed an AUC(0-t) of 24.9 µM·h. In addition, in data set [2] (setting [19]), the EC50 is 0.075 µM. For the same compound, in data set [17], the highest concentration (Cmax) amounted to 15.1 µM. Moreover, in data set [18], the half-life is 84 min.

`CC(C)(C)[Si](C)(C)OCCOCn1ccc(=O)[nH]c1=O`: the IC50 in [1] was 100 µM.

Source of the values: ChEMBL document CHEMBL2057196, “Discovery of a novel class of potent human deoxyuridine triphosphatase inhibitors remarkably enhancing the antitumor activity of thymidylate synthase inhibitors” (J Med Chem, 2012).
